Tests used:
KIF15-N700 [1] = biological target: T1, KIF15-N700 (Homo sapiens, UniProt Q9NS87); assay: Microtubule binding to coverslip via KIF15 in gliding assay; settings: 1 min postdrug addition; 24 µM Munesib-1 or 100 µM Fift-IN
T1 sequence (Q9NS87 1-700 limits assumed): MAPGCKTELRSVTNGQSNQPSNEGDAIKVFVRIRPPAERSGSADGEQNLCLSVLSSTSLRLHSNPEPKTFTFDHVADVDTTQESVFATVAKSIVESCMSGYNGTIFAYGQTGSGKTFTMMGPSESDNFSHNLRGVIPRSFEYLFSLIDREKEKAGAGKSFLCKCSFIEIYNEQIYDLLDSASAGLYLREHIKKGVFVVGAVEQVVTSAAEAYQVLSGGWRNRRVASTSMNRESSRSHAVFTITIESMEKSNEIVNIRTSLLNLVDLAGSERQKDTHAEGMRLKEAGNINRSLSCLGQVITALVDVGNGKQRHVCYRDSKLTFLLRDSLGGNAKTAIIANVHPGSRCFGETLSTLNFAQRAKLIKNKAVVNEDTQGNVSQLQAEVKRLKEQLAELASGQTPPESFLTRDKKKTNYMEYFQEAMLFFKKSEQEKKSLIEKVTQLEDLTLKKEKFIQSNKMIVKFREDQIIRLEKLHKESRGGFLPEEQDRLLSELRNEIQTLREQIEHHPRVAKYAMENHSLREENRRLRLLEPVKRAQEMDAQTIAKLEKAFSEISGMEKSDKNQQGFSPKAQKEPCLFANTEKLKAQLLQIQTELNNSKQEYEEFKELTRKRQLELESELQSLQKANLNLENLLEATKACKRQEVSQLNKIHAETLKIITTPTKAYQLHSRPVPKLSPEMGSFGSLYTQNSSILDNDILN
Summary of the method: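 During KIF15-N700 gliding assays, microtubules bound to the coverslip were counted immediately before adding drug and after 1 min of incubation. Test compound was 24 µM or 100 µM; DMSO served as control. Results are expressed as the percentage of microtubules remaining bound.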

HSET = biological target: T2, HSET (Homo sapiens, UniProt Q9BW19); assay: Microtubule gliding assay, HSET; assay type: biochemical; settings: 24 µM Munesib-1 or 100 µM Fift-IN
T2 sequence (Q9BW19 1-673): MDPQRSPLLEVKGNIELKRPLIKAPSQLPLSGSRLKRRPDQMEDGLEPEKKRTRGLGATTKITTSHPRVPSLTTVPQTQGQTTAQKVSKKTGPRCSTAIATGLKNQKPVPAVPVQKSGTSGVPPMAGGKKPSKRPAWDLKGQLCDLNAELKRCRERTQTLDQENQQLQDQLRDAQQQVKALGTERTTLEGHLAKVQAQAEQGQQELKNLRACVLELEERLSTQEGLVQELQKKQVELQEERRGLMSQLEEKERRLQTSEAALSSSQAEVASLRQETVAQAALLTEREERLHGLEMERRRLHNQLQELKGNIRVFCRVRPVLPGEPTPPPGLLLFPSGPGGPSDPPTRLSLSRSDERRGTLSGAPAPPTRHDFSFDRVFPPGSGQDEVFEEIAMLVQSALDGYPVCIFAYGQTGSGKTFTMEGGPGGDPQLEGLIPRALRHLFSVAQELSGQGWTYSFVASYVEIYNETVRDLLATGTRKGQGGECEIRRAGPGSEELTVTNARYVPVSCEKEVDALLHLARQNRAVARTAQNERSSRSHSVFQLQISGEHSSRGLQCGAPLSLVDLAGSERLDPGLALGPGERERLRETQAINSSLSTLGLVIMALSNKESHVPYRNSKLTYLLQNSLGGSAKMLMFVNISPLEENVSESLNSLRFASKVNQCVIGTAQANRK
Summary of the method: (§1)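 Gliding assays with other motors used His6-Eg5, His6-EGFP-HSET or K560 (truncated kinesin-1), with test compound at 24 µM or 100 µM. Frames were captured every 5 s for 1 min at 100×. Velocity was the distance travelled in 1 min, from ≥15 microtubules at each of three locations (n ≥ 50 per slide).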

[2] = Precipitation observed in culture media; assay type: physicochemical
[3] = biological target: T3, K560, a truncated form of kinesin-1 (Homo sapiens, UniProt P33176); assay: Microtubule gliding assay, K560; assay type: biochemical; settings: 24 µM Munesib-1 or 100 µM Fift-IN
T3 sequence (P33176 1-560 limits assumed): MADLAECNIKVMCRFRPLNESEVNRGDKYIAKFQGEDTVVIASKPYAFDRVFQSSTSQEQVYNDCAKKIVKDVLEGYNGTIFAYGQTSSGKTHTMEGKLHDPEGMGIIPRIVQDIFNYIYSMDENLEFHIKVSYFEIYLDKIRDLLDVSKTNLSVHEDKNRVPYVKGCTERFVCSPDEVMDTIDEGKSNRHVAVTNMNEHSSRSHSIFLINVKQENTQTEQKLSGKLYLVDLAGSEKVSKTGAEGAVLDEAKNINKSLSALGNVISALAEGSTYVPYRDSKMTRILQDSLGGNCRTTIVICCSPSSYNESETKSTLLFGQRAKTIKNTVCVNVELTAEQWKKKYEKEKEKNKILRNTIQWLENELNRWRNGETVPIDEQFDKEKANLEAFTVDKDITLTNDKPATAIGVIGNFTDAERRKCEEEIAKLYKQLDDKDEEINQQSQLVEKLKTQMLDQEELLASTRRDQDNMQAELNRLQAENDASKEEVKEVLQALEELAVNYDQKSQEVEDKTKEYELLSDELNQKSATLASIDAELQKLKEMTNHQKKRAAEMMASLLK
Summary of the method: as §1

KIF15-N700 [4] = biological target: T1, KIF15-N700; assay: Microtubule gliding assay; assay type: biochemical
Summary of the method: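 His6-KIF15-N700 was expressed in High Five insect cells, then purified by Ni-NTA and Superdex 200 gel filtration. Microtubule gliding was imaged every 5 s for 1 min at 100×. Velocity was taken as distance travelled in 1 min, from ≥15 microtubules at each of three slide locations (n ≥ 50 per slide). Concentration-response curves used eight concentrations from 10 nM up to 30 or 100 µM, in triplicate. Single-point derivative tests used 25 µM.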

[5] = system: HeLa-derived KIRC-2 cells; assay: Preanaphase spindle monopolarity, HeLa-derived KIRC-2 cells; assay type: cell-based; settings: same concentrations as in KIRC-1 cells
[6] = 24 µM Munesib-1 or 100 µM Fift-IN

COC(=O)c1ccc2c(c1)N(C)S(=O)(=O)c1cnc(SC)nc1-2 [Munesib-1, Methyl 6-methyl-2-(methylthio)-6H-benzo[c]pyrimido[4,5-e][1,2]thiazine-8-carboxylate 5,5-dioxide]
microtubules remaining bound to the coverslip via KIF15 (KIF15-N700 [1]): little effect on binding
inhibition of microtubule gliding, HSET (HSET): neither substantially inhibited
solubility observation [2]: often precipitated in culture media
inhibition of microtubule gliding, K560 [3]: neither substantially inhibited
gliding velocity after removal of compound (wash-out) (KIF15-N700 [4]; 24 μM Munesib-1): nearly restored to baseline
microtubule gliding on addition of compound (wash-in) (KIF15-N700 [4]; 24 μM Munesib-1): fully abrogated
inhibition of microtubule gliding, KIF15 (KIF15-N700 [4]; [6]): robustly inhibited
reversibility of inhibition (washout experiment) (KIF15-N700 [4]; [6]): reversible inhibitor
% inhibition of KIF15 microtubule gliding activity (KIF15-N700 [4]; 25 µM, singlicate): completely eliminates
IC50 (KIF15-N700 [4]; IC50, microtubule gliding assay, KIF15-N700): 400 nM
fold stronger inhibitory action against KIF15 than Fift-IN (KIF15-N700 [4]; in vitro ATPase and microtubule gliding assays): roughly 10 fold
effect on monopolarity index [5]: failed to substantially increase the monopolarity index
